Reference: ChEMBL document CHEMBL1157830, “Terpenoids and a flavonoid glycoside from Acacia pennata leaves as hedgehog/GLI-mediated transcriptional inhibitors” (J Nat Prod, 2010)
The source made the active and inactive calls. The calls are words filed in the database; no cut-off is given here.

Tests used:
[1] = Inhibition of Hh/GLI1-mediated transcription in human HaCaT cells expressing T-Rex system by luciferase reporter gene assay; format: cell-based
How it was run: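 HaCaT-GLI1-Luc cells (exogenous GLI1 under tetracycline control, T-REx) seeded at 2 × 10^5 per well. Compounds added after 12 h tetracycline induction, at 0.05% DMSO. GLI-dependent luciferase activity and cell viability read at the same time. n = 3, SD.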

[2] = system: PANC-1; test: Cytotoxicity against human PANC1 cells after 24 hrs by fluorimetric microculture cytotoxicity assay; format: functional, cell-based; details: PANC-1, 24 h
How it was run: (§1)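 Cells plated at 1 × 10^4 per well in RPMI + 10% FBS and preincubated 24 h at 37 °C. Medium then replaced with fresh medium containing a range of compound concentrations at 0.05% DMSO. After 24 h exposure, proliferation measured by fluorometric microculture cytotoxicity assay (FMCA). n = 3, SD; IC50 reported.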

[3] = system: DU-145; test: Cytotoxicity against human DU145 cells after 24 hrs by fluorimetric microculture cytotoxicity assay; format: functional, cell-based; details: DU-145, 24 h; how it was run: as §1
[4] = Cytotoxicity against mouse C3H10T1/2 cells after 24 hrs by fluorimetric microculture cytotoxicity assay; format: cell-based; details: C3H 10T1/2, 24 h; how it was run: as §1
[5] = system: HaCaT; test: Inhibition of Hh/GLI1-mediated PTCH protein expression in human HaCaT cells expressing T-Rex system after 24 hrs by Western blot; format: cell-based
How it was run: (§2)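 HaCaT cells carrying tetracycline-inducible exogenous GLI1 plated at 2 × 10^6 per 10 cm dish for 12 h at 37 °C, then induced with 1 µg/mL tetracycline for 12 h. Medium removed and compounds added at various concentrations for 24 h. Lysates in Tris/NaCl/deoxycholate/EDTA buffer with protease inhibitor run on 5% and 12.5% SDS-PAGE. Immunoblot for PTCH, BCL-2 and GLI1 with ECL detection.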

[6] = system: HaCaT; test: Inhibition of Hh/GLI1-mediated Bcl2 protein expression in human HaCaT cells expressing T-Rex system after 24 hrs by Western blot; format: cell-based; how it was run: as §2
[7] = system: PANC-1; test: Inhibition of Hh/GLI1-mediated PTCH protein expression in human PANC1 cells after 24 hrs by Western blot; format: cell-based
How it was run: (§3)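 PANC1 cells treated with compounds at various concentrations for 24 h. Lysates run on SDS-PAGE, transferred to PVDF and blocked 1 h in TBST with 5% milk. Primary antibodies (PTCH, BCL-2) 1 h at room temperature, secondary 1 h, then ECL detection. Same procedure as for the HaCaT blots.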

[8] = system: PANC-1; test: Inhibition of Hh/GLI1-mediated Bcl2 protein expression in human PANC1 cells after 24 hrs by Western blot; format: cell-based; how it was run: as §3
[9] = system: PANC-1; test: Inhibition of Hh/GLI1-mediated PTCH mRNA expression in human PANC1 cells at 0.2 uM after 24 hrs by RT-PCR; format: cell-based
How it was run: (§4)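 PANC1 cells treated, with untreated cells as control. Ptch mRNA was reverse transcribed with a two-step qRT-PCR kit and quantified by real-time PCR: 50 °C for 2 min, 95 °C for 2 min, then 40 cycles of 95 °C for 15 s and 60 °C for 30 s. Expression was compared with the untreated control.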

[10] = system: PANC-1; test: Inhibition of Hh/GLI1-mediated PTCH mRNA expression in human PANC1 cells at 0.4 uM after 24 hrs by RT-PCR; format: cell-based; how it was run: as §4
[11] = system: PANC-1; test: Inhibition of Hh/GLI1-mediated PTCH mRNA expression in human PANC1 cells at 4 uM after 24 hrs by RT-PCR; format: cell-based
How it was run: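 Ptch mRNA from treated and untreated PANC1 cells reverse-transcribed with a two-step qRT-PCR kit. Real-time PCR: 50 °C 2 min, 95 °C 2 min, then 40 cycles of 95 °C 15 s and 60 °C 30 s. Compared with an untreated control; cyclopamine included as positive control.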

[12] = system: PANC-1; test: Inhibition of Hh/GLI1-mediated PTCH mRNA expression in human PANC1 cells at 2 and 4 uM after 24 hrs by RT-PCR

SMILES | IC50 [1] | IC50 [2] | IC50 [3] | IC50 [4] | inhibition [5] | inhibition [6] | inhibition [7] | inhibition [8] | inhibition [9] | inhibition [10] | inhibition [11] | inhibition [12]
CC1=C(C)[C@@]2(C)CCCC(C)(C)[C@@H]2CC1 | 13.5 µM | 15.1 µM | 23.2 µM | > 100 µM | Dose-dependent effect | Dose-dependent effect | Dose-dependent effect | Dose-dependent effect |  |  |  | 
CC1=C2C[C@H]3[C@@H](CC=C4C[C@@H](O)CC[C@@]43C)[C@@H]2CC[C@]12O[C@@H]1C[C@H](C)CN[C@H]1[C@H]2C |  |  |  |  |  |  |  |  | Active | Active |  | 
COC(=O)[C@]1(C)CCC[C@]2(C)c3cc4occc4c(C)c3C[C@@H](OC(C)=O)[C@@H]12 [TAEPEENIN D] | 1.6 µM | 3.2 µM | 3.4 µM | > 100 µM | Dose-dependent effect | Dose-dependent effect | Dose-dependent effect | Dose-dependent effect |  |  | Active | Active
